ChEMBL document CHEMBL1158469 (J Med Chem, 2009)
Active and inactive are the calls of the source. No cut-off for these calls is given here.

Columns and labels:
[1] = Cytotoxicity against human H1299 cells assessed as cell viability after 72 hrs by ATP-LITE assay; type: functional, cell-based; conditions: NCI-H1299, 72 h
How it was run: (§1)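 ATP-LITE viability readout. Seeded 24 h before dosing (H460, H1299 at 2000 cells/well; PC3 at 3000 cells/well) in 12F2 or RPMI1640 with 5 mM L-glutamine, 5% FBS and pen/strep. Fresh 5% medium added, then compounds in 0.1% DMSO final. Viability read after 72 h treatment and normalized to DMSO-treated cells.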

NCI-H460 = assay: Cytotoxicity against human H460 cells assessed as cell viability after 72 hrs by ATP-LITE assay; type: functional, cell-based; conditions: NCI-H460, 72 h; how it was run: as §1
[2] = Cytotoxicity against human PC3-ML cells assessed as cell viability after 72 hrs by ATP-LITE assay; type: functional, cell-based; how it was run: as §1
[3] = Induction of apoptosis in human RS11846 cells after 1 to 2 days by FITC-annexin V and propidium iodide assay; type: functional, cell-based
[4] = (§2) Induction of apoptosis in human BP3 cells after 1 to 2 days by FITC-annexin V and propidium iodide assay; type: functional, cell-based
[5] = Cytotoxicity against wild type mouse fibroblast assessed as induction of cell death at 10 uM by FITC-annexin V and propidium iodide assay; type: cell-based
How it was run: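 Wild-type MEFs seeded at half a million per well in DMEM with 10% FCS. Next day compound added at 0, 2.5, 5.0, 7.5 or 10 μM. On the following day, floating and trypsinized adherent cells were pooled and stained with Annexin V-FITC and PI in binding buffer. Analyzed by flow cytometry, with double-negative cells counted as viable.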

[6] = Chemical stability after 60 days at room temperature by HPLC/LC-MS analysis; type: physicochemical; conditions: 1440 h
How it was run: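 Solid compounds stored in air at room temperature for 60 days. Stability followed by HPLC combined with LC-MS.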

[7] = Stability in rat plasma after 1 hr at 37.5 degC; type: ADME, cell-free; conditions: read-out: Stability
How it was run: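 Compound incubated in rat plasma for 1 h; percentage of parent remaining was reported.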

[8] = Stability in rat liver microsome at 4 uM after 1 hr; type: ADME; conditions: liver microsomes, read-out: Stability
How it was run: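 Compound incubated for 1 h in rat microsomal preparations; percentage of parent remaining was reported.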

[9] = Membrane permeability assessed as drug permeation at 100 uM at pH 7.2 after 8 hrs by PAMPA; type: ADME; conditions: pH 7.2, 8 h
Mus musculus [10] = assay: Induction of spleen weight shrinkage in human Bcl2 expressing B6 transgenic mouse at 72 umol/kg, ip administered as single dose after 24 hrs; type: functional
How it was run: (§3)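 Age- and sex-matched B6Bcl2 transgenic mice (human BCL-2/IgH minigene, B cells accumulating in spleen), free of aggressive lymphoma. Single ip injection at 72 μmol/kg in 500 μL ethanol:Cremophor EL:saline 10:10:80; controls got vehicle alone. Killed with Avertin after 24 h and spleen weighed. Shrinkage expressed as percentage of maximum spleen-weight reduction.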

Mus musculus [11] = assay: Toxicity in human Bcl2 expressing B6 transgenic mouse administered as single dose at 72 umol/kg, ip after 24 hrs; type: organism-based; conditions: in vivo
[12] = biological target: Bcl-2-like protein 1 (Homo sapiens) (UniProt Q07817); assay: Inhibition of Bcl-xL at 200 uM by 1D 1H NMR binding assay
BP3 [13] = assay: as §2; type: functional, cell-based
BP3 [14] = assay: Cytotoxicity against human BP3 cells expressing Bfl1/Mcl1 by FITC-annexin V and propidium iodide assay; type: functional, cell-based
Mus musculus [15] = assay: Reduction of spleen weight in human Bcl2 expressing B6 transgenic mouse at 72 umol/kg, ip administered as single dose after 24 hrs; type: functional; set-up: scale not given: the % may be the effect or the level left; how it was run: as §3
Mus musculus [16] = assay: Reduction of spleen weight in human Bcl2 expressing B6 transgenic mouse at 42 umol/kg, ip administered as single dose after 24 hrs; type: functional; set-up: scale not given: the % may be the effect or the level left
Mus musculus [17] = assay: Gastrointestinal toxicity in human Bcl2 expressing B6 transgenic mouse at 50 mg/kg, ip administered as single dose after 24 hrs; type: organism-based; set-up: dose 50 mg/kg, route intraperitoneal; conditions: in vivo
Mus musculus [18] = assay: Toxicity in BALB/c mouse assessed as mortality at 100 mg/kg, ip administered as single dose after 14 days; type: organism-based; set-up: dose 100 mg/kg, route intraperitoneal; conditions: in vivo, 336 h
Mus musculus [19] = assay: Toxicity in BALB/c mouse assessed as recovery of weight loss administered as single ip dose after 14 days; type: organism-based; conditions: in vivo, 336 h
How it was run: (§4)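 Tolerability study in five mice given a single ip dose of 100, 75, 50 or 25 mg/kg. Animals observed for 14 days, recording body weight loss as morbidity and mortality.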

Mus musculus [20] = assay: Toxicity in mouse assessed as reduction of spleen weight at 42 mg/kg, ip; type: organism-based; set-up: dose 42 mg/kg, route intraperitoneal; conditions: in vivo
How it was run: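 B6Bcl2 transgenic mice, six per group, given a single ip dose of 42 mg/kg (60 μmol/kg) in ethanol:Cremophor EL:saline 10:10:80; six vehicle-injected controls. Spleens weighed 24 h after injection. Data are means ± S.E. (n = 6).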

Mus musculus [21] = assay: Toxicity in BALB/c mouse assessed as weight loss at 25 mg/kg, ip administered as single dose after 14 days; type: organism-based; set-up: dose 25 mg/kg, route intraperitoneal; conditions: in vivo, 336 h
Mus musculus [22] = assay: Toxicity in BALB/c mouse assessed as mortality at 75 mg/kg, ip administered as single dose after 14 days; type: organism-based; set-up: dose 75 mg/kg, route intraperitoneal; conditions: in vivo, 336 h
Mus musculus [23] = assay: Toxicity in BALB/c mouse assessed as mortality at 50 mg/kg, ip administered as single dose after 14 days; type: organism-based; set-up: dose 50 mg/kg, route intraperitoneal; conditions: in vivo, 336 h
Mus musculus [24] = assay: Toxicity in BALB/c mouse assessed as mortality at 25 mg/kg, ip administered as single dose after 14 days; type: organism-based; set-up: dose 25 mg/kg, route intraperitoneal; conditions: in vivo, 336 h
Mus musculus [25] = assay: Toxicity in BALB/c mouse assessed as weight loss at 75 mg/kg, ip after 5 days; type: organism-based; set-up: dose 75 mg/kg, route intraperitoneal; conditions: in vivo, 120 h; how it was run: as §4
Mus musculus [26] = assay: Toxicity in BALB/c mouse assessed as weight loss at 50 mg/kg, ip administered as single dose after 14 days; type: organism-based; set-up: dose 50 mg/kg, route intraperitoneal; conditions: in vivo, 336 h; how it was run: as §4
Mus musculus [27] = assay: Toxicity in human Bcl2 expressing B6 transgenic mouse assessed as gastrointestinal toxicity at 42 umol/kg, ip administered as single dose; type: organism-based; conditions: in vivo
Mus musculus [28] = assay: Toxicity in human Bcl2 expressing B6 transgenic mouse assessed as weight loss at 42 umol/kg, ip administered as single dose; type: organism-based; conditions: in vivo
[29] = Cytotoxicity against Bax/Bak double knockout mouse fibroblast assessed as induction of cell death at 10 uM by FITC-annexin V and propidium iodide assay; type: cell-based
How it was run: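 MEFs (wild-type and Bax/Bak double knockout) seeded at half a million per well in DMEM with 10% FCS; next day compound added at final 0, 2.5, 5.0, 7.5 and 10 μM. After about one day, floating and trypsinised adherent cells were pooled and stained with Annexin V-FITC and PI. Flow cytometry scored Annexin V-negative/PI-negative cells as viable.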

Bcl-2-like protein 1 (Homo sapiens), sequence (Q07817 whole entry): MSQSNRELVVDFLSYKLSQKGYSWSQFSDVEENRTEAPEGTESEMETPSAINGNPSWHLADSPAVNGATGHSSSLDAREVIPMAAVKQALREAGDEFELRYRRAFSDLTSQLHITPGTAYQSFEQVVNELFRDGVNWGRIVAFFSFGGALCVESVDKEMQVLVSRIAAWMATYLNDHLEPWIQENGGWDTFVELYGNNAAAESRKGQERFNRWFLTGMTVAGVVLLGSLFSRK

Row | Compound | EC50 [1] [µM] | EC50 (NCI-H460) [µM] | EC50 [2] [µM] | EC50 [3] [µM] | EC50 [4] [µM] | Activity [5] | Stability [6] | remaining at 1 h, 4 µM [8] [%] | logPe [9] [log cm/s] | Activity (Mus musculus [10]) | Activity (Mus musculus [11]) | Activity [12] | Activity (Mus musculus [15]) | further results
1 | CCc1ccc(CCNC(=O)c2c(O)c(O)cc3c(O)c(-c4c(C)cc5c(C(=O)NCCc6ccc(CC)cc6)c(O)c(O)cc5c4O)c(C)cc23)cc1 | 0.36 | 0.4 | 1.7 | 3 | 0.2 | 80% | Stable | 87 | -8.15 | 85% | Toxic |  |  | remaining at 1 h [7]: 94%
2 | Cc1cccc(CNC(=O)c2c(O)c(O)cc3c(O)c(-c4c(C)cc5c(C(=O)NCc6cccc(C)c6)c(O)c(O)cc5c4O)c(C)cc23)c1 | 3.1 | 2.9 | 10.2 | 4.8 |  |  |  |  |  |  |  | Active |  | Activity (BP3 [13]): Dose-dependent effect
3 | CN(C)CC[C@H](CSc1ccccc1)Nc1ccc(S(=O)(=O)NC(=O)c2ccc(N3CCN(Cc4ccccc4-c4ccc(Cl)cc4)CC3)cc2)cc1[N+](=O)[O-] |  |  |  |  |  |  |  |  |  |  |  |  |  | Activity (BP3 [14]): inactive
4 | Cc1cc2c(C(=O)NCCc3cccc(Cl)c3)c(O)c(O)cc2c(O)c1-c1c(C)cc2c(C(=O)NCCc3cccc(Cl)c3)c(O)c(O)cc2c1O | 7.8 | 0.99 | 3.2 | 4.6 | 0.41 | 80% | Stable | 90 | -7.71 |  | Toxic | Active | 40% | 
5 | Cc1cc2c(C(=O)O)c(O)c(O)cc2c(O)c1-c1c(C)cc2c(C(=O)O)c(O)c(O)cc2c1O | > 30 | > 30 | > 30 | > 30 | > 30 |  |  |  |  |  |  | inactive |  | Activity (BP3 [13]): Dose-dependent effect
6 | Cc1cc2c(C(=O)NCC(C)c3ccccc3)c(O)c(O)cc2c(O)c1-c1c(C)cc2c(C(=O)NCC(C)c3ccccc3)c(O)c(O)cc2c1O (stereo not given) |  |  |  |  |  | 80% | Stable | 76 | -7.51 | 85% | Toxic | Active | 40% | remaining at 1 h [7]: 96%; Activity (Mus musculus [16]): 70%; Activity (Mus musculus [17]): Toxic; Activity (Mus musculus [18]): Non-toxic; Activity (Mus musculus [19]): 80%; Activity (Mus musculus [20]): Non-toxic; Activity (Mus musculus [21]): Non-toxic; Activity (Mus musculus [22]): Non-toxic; Activity (Mus musculus [23]): Non-toxic; Activity (Mus musculus [24]): Non-toxic; Activity (Mus musculus [25]): Non-toxic; Activity (Mus musculus [26]): <= 15%; Activity (Mus musculus [27]): Non-toxic; Activity (Mus musculus [28]): 7.8%
7 | Cc1cc2c(C(C)C)c(O)c(O)c(C=O)c2c(O)c1-c1c(C)cc2c(C(C)C)c(O)c(O)c(C=O)c2c1O [GOSSYPOL] | 6 | 3 | 3.1 | 4.2 | 1.42 | Active |  |  |  | <=40% |  | Active | <=20% | Activity [29]: Active
